Experimental data from different studies.
Compare with care: the assays were run in different laboratories.
Target: Tyrosine-protein kinase Fgr (FGR, Homo sapiens, UniProt P09769)

SMILES | test | conditions | remaining binding [%]
O=C(c1ccc(Nc2nccc(-c3cc4ccccc4s3)n2)cc1)N1CCC(N2CCCC2)CC1 | cell-free assay, competition with immobilised ligand | 1 µM | 93
COCCOc1nc(-c2ccc(Cl)nc2)nc2c1CN(C(=O)c1ncn3ccccc13)CC2 | cell-free assay, competition with immobilised ligand | 0.1 µM | 100
CNC(=O)[C@@H]1CC[C@@H](n2c(-c3ccc4cnccc4c3)nc3ccc(C(=O)NCc4cccc(C(N)=O)c4)cc32)C1 | binding, competition with immobilised ligand | 1 µM | 100
CC1CCCN1c1nccc(-c2cnn3ncccc23)n1 (centres unmarked) | binding | 1 µM | 98
Nc1ncc2c(n1)-c1c([nH]c3ccc(C#CC4CC4)cc13)CCCC2 | binding, competition with immobilised ligand | 1 µM | 100
CN(CCCC(F)(F)F)c1nccc(-c2cnn3ncccc23)n1 | binding | 1 µM | 85
C[C@@H]1CN(c2cc(-c3nn(C)c4ccc(OC5(C)CC5)cc34)ncn2)C[C@H](C)O1 | cell-free assay, competition with immobilised ligand | 1 µM | 90
CN(C)c1nccc(-c2cnn3ncccc23)n1 | binding | 1 µM | 100
CN([C@@H]1CCc2c(CC(=O)O)c3ccccc3n2C1)S(=O)(=O)c1ccc(F)cc1 | cell-free assay, competition with immobilised ligand | 1 µM | 93
O=C(NCC1CCOCC1)c1n[nH]cc1NC(=O)c1c(F)cccc1F | binding, competition with immobilised ligand | 1 µM | 100
Cc1nccc(COC(=O)N2C[C@@H]3[C@@H](CNC(=O)c4ccc5[nH]nnc5c4)[C@@H]3C2)n1 | cell-free assay, competition with immobilised ligand | 1 µM | 100
Cc1cnc(Nc2ccc(C(=O)N3CCC(N4CCCC4)CC3)cc2)nc1-c1cc2ccccc2s1 | cell-free assay, competition with immobilised ligand | 1 µM | 53
CNCc1ccccc1-c1csc([C@@H](C)Nc2nc(C)nc3cc(OC)c(OC)cc23)c1 | cell-free assay, competition with immobilised ligand | 1 µM | 100
C[C@@H]1CCN(c2nccc(-c3cnn4ncccc34)n2)C1 | binding | 1 µM | 100
O=C(NCCCN1CCOCC1)c1ccc(Nc2nccc(-c3cc4ccccc4s3)n2)cc1 | cell-free assay, competition with immobilised ligand | 1 µM | 79
C[C@@H](c1ccc(-n2cnc3c(N)ncnc32)cc1)N1CCc2nn(C)c(Cc3ccccc3)c2C1=O | binding, competition with immobilised ligand | 0.1 µM | 81
CN(C)c1ncc(F)c(-c2cnn3ncccc23)n1 | binding | 1 µM | 88
CCS(=O)(=O)c1cc2cc(C[C@](O)(CC(C)(C)c3ccc(F)cc3C(N)=O)C(F)(F)F)[nH]c2cn1 | cell-free assay, competition with immobilised ligand | 1 µM | 100
F[C@@H]1CCN(c2nccc(-c3cnn4ncccc34)n2)C1 | binding | 1 µM | 81
CCN1CCN(Cc2ccc(C(=O)Nc3ccc(C)c(Oc4ccc5c(c4)CC(=O)N5)c3)cc2C(F)(F)F)CC1 | binding, competition with immobilised ligand | 1 µM | 68
